Screening data deposited in PubChem by several laboratories.
PfGluPho inh: PfG6PD (Plasmodium falciparum) enzyme inhibition; actives 0.78% (n = 350,000); PfGluPho enzyme, NADPH resazurin-diaphorase fluorescence; inhibition, % at 20 µM;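 active = inhibition reaching at least a set limit at 20 µM in the primary screen, cut at about 59% in these data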
TbHK1 inh: T. brucei hexokinase 1 inhibition; recombinant TbHK1, G6PDH-coupled NADH A340; inhibition, % at 10 µM; actives 0.11% (n = 220,000);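 active = inhibition of 50% or more in the single-dose primary screen; inactive = inhibition below 50%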
EP2 mod: modulates human prostaglandin E2 receptor EP2 signaling | EP2-expressing cells, cAMP HTRF FRET, PGE2 co-stimulation | actives 0.83% (n = 260,000) | P43116 | induction, % at 25 µM;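 active = compounds whose cAMP rise, as percent of the full-agonist control response, exceeds 60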;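 also: rat C6 glioma line stably carrying human EP2 under a CMV promoter; the protocol text gives 20 µM as final concentration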
EP2 antag: inhibitors of human EP2 prostaglandin E2 receptor | actives 0.52% (n = 260,000) | inhibition, % at 25 µM | C6 glioma cells expressing human EP2, cAMP TR-FRET; cells stimulated with saturating PGE2 | AID 1422;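 active = percent inhibition above 40 after rounding to a whole number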;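 also: rat C6 glioma host cells with rolipram phosphodiesterase inhibitor present; the protocol text gives 20 µM as final concentration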
HKDC1 inh: blocks human hexokinase HKDC1 activity; Q2TB90; recombinant HKDC1, G6PDH/diaphorase resazurin coupled fluorescence; inhibition, % at 20 µM; actives 0.16% (n = 340,000); AID 493160;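 active = inhibition above about 35% when tested at 20 µM, limit read from the data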
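Assay system – recombinant HKDC1 (HK5) hexokinase enzyme, produced in-house · Input – HKDC1 at 5 µg/mL · Reagent – glucose plus 1 mM ATP as hexokinase substrates · Timing – 90 min reaction incubation at room temperature, dark · Measured by – G6PDH/diaphorase-coupled fluorescence, 1 mM NADP, 100 µM resazurin, 525/613 nm · Benchmarks – DMSO-enzyme wells negative, buffer-substituted wells positive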
PHOSPHO1 block: PHOSPHO1 (human) inhibition | Q8TCT1 | AID 1565 | actives 1.1% (n = 290,000) | recombinant PHOSPHO1, absorbance phosphatase assay | inhibition, % at 13.3 µM; in the data active = inhibition above about 60%
Target sequence (Q8TCT1 whole entry, looked up): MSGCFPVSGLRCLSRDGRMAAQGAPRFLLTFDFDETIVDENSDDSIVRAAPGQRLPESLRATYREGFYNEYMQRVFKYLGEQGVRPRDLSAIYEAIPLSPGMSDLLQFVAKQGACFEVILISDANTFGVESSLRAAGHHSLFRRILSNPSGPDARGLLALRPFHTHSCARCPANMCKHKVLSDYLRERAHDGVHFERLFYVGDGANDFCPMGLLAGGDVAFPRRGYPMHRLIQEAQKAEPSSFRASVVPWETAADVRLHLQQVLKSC
HKDC1 act conf: confirmation of human HKDC1 activators. inhibition, % at 20 µM. shares compounds with HKDC1 inh. recombinant HKDC1, G6PDH/diaphorase resazurin fluorescence; active compounds read low. actives 14% (n = 740);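 active = inhibition at or below a set negative limit, negative inhibition meaning the enzyme was activated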
PfGluPho conf: confirmation of Plasmodium falciparum G6PD inhibitors; shares compounds with PfGluPho inh; recombinant PfGluPho, NADPH-diaphorase-resazurin fluorescence; inhibition, % at 20 µM; actives 34% (n = 2,400);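 active = inhibition of at least 50% at 20 µM in any single replicate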
Diaph ctr 10uM: counter-screen for P. falciparum G6PD inhibitors: diaphorase inhibitors, oxidizers; shares compounds with PfGluPho inh; diaphorase-coupled resazurin reduction, fluorescence, NADPH 10 uM; inhibition, % at 20 µM; actives 39% (n = 820); AID 504862;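 active = average inhibition reaching 50% or more with the compound at 20 µM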;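 also: resorufin red fluorescence formed as diaphorase reduces resazurin using NADPH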
Diaph ctr 30uM: inhibits diaphorase or oxidizes, flagging false PfG6PD hits. inhibition, % at 20 µM. shares compounds with PfGluPho inh. Diaphorase/resazurin coupled assay, resorufin fluorescence, 30 uM NADPH. actives 29% (n = 820);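 active = inhibition averaging 50% or more, tested at 20 µM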
Hits are given with their value; – = inactive; · = no result given. Only some compounds are listed: those with a hit (about 2.5% of all), similar ones and a draw of the others.

SMILES	PfGluPho inh	TbHK1 inh	EP2 mod	EP2 antag	HKDC1 inh	PHOSPHO1 block	HKDC1 act conf	PfGluPho conf	Diaph ctr 10uM	Diaph ctr 30uM
CN(C)c1ccc(Cc2cc3c(O)ccc(O)c3cc(Cc3ccc(N(C)C)cc3)c2=O)cc1	113	·	·	·	60	·	–	84	–	–
Cc1ccc(C(=O)c2coc3c2C(=O)C(=O)c2ccccc2-3)cc1	110	–	–	–	57	85	–	110	93	100
COc1ccc(C(=O)[C@@H]2CCCN(C(=O)OC(C)(C)C)C2)cc1	·	·	–	·	·	·	·	·	·	·
CC(Sc1ccc(S(=O)(=O)N2CCOCC2)cn1)c1ccccc1Cl (stereo not given)	–	·	·	·	–	·	·	–	·	·
CC1(OC(=O)C2CCCC2)C(=O)C=C2C=C(c3ccsc3)N(CCc3c[nH]c4ccccc34)C=C2C1=O (stereo not given)	78	–	–	–	35	–	–	66	–	–
NC1=CC(=O)C(=O)c2ccccc21	71	·	·	·	49	·	–	–	·	·
CCn1c2ccccc2c2nc3cc(S(=O)(=O)N4CCOCC4)ccc3nc21	100	–	–	·	–	–	-47	61	–	–
COC(=O)CCC(=O)OC1(C)C(=O)C2=CN(c3ccc(OC)cc3)C(c3ccc(OC)cc3)=CC2=C(Br)C1=O (stereo not given)	71	·	·	–	–	·	–	48	–	–
CCC(CC)C(=O)Nc1ccc(S(=O)(=O)Nc2nccc(C)n2)cc1	·	·	–	–	·	·	·	·	·	·
CCOC(=O)c1sc(NC(=O)CSc2nnc(Cc3ccccc3)o2)c(C#N)c1C	88	–	–	·	–	86	–	60	–	–
COC(=O)C12CCC(C)(c3nc4ccccc4nc31)C2(C)C (stereo not given)	–	–	–	–	–	–	·	·	·	·
COCCN1C=C2C(=O)C(C)(OC(=O)CCC(=O)OC)C(=O)C(Br)=C2C=C1c1ccc(OC)cc1 (stereo not given)	94	·	·	–	38	·	–	–	·	·
CC(C)(C)NC(=O)CSc1nc2ccccc2n1Cc1c(F)cccc1Cl	·	·	–	–	·	·	·	·	·	·
Cc1ccc2nc(-c3ccc(Br)o3)oc(=O)c2c1	–	–	–	–	–	–	·	·	·	·
N#Cc1c([N+](=O)[O-])cc([N+](=O)[O-])cc1S(=O)(=O)Cc1ccccc1	109	·	·	·	–	·	–	100	91	92
Cc1oc2c(c1C(=O)c1ccc(Cl)cc1)C(=O)C(=O)c1ccccc1-2	117	–	–	·	55	–	–	88	83	77
CC[C@H](Cn1nc(-c2cccs2)ccc1=O)NC(=O)Cc1n[nH]c(=O)c2ccccc12	·	·	–	·	·	·	·	·	·	·
C=CCN1C=C2C(=O)C(C)(OC(=O)CCC(=O)OC)C(=O)C(Br)=C2C=C1c1ccc(OC)cc1 (stereo not given)	86	–	–	–	36	–	–	55	–	–
CCC(C)c1ccccc1OCC(=O)Nc1ccc2c(c1)OCO2 (stereo not given)	·	·	–	–	·	·	·	·	·	·
O=C(NCc1ccco1)C(c1ccco1)N(Cc1cccs1)C(=O)Cn1nnc2ccccc21 (stereo not given)	–	–	–	–	–	–	·	·	·	·
Cc1ccc(C(=O)c2c(C)oc3c2C(=O)C(=O)c2ccccc2-3)cc1	107	–	–	55	48	–	–	92	92	98
COc1ccc(N2CCN(c3ccnc4cc(Cl)ccc34)CC2)cc1	–	·	·	·	–	–	·	·	·	·
COC(=O)CCC(=O)OC1(C)C(=O)C2=CN(C3CCCC3)C(c3ccc(OC)cc3)=CC2=C(Br)C1=O (stereo not given)	70	–	–	–	38	–	–	67	56	51
CCOC(=O)CSc1nc2cc3c(cc2cc1C)OCO3	–	–	–	–	–	–	·	·	·	·
